Measurements as given in ChEMBL document CHEMBL1157808, “Synthesis and biological evaluation of phenolic 4,5-dihydroisoxazoles and 3-hydroxy ketones as estrogen receptor alpha and beta agonists” (Bioorg Med Chem, 2010).
Active and inactive are the calls of the source. The calls are words filed in the database; no cut-off is given here.

Assays:
[1] = target: T1, Estrogen receptor (Homo sapiens) (UniProt P03372); test: Induction of ERalpha-mediated pS2 gene expression in human MCF7 cells at 10 nM after 24 hrs by real-time quantitative PCR analysis; format: cell-based
T1 sequence (whole entry): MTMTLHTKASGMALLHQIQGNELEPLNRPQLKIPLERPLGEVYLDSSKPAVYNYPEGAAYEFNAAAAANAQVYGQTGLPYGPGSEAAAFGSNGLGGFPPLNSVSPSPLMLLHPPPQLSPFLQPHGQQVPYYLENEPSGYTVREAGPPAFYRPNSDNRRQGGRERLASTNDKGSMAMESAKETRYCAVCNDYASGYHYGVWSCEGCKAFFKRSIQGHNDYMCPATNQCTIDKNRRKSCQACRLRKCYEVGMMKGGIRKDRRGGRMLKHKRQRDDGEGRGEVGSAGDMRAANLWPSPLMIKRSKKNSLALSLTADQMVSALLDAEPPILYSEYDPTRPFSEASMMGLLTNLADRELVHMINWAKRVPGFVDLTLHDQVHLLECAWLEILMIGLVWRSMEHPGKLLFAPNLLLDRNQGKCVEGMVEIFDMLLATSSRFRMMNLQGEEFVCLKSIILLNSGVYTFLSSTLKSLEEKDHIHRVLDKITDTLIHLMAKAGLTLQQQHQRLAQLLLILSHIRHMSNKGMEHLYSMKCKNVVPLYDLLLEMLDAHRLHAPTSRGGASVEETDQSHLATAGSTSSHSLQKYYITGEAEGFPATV
Summary of the method: (§1)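 MCF-7 cells were grown overnight in phenol red-free DMEM with 5% charcoal-stripped FBS. They were then exposed to ligand at 10 nM final or to solvent for 6 h or 24 h. Total RNA was extracted and reverse-transcribed. pS2 mRNA was measured by TaqMan real-time qPCR with RPLPO as reference and reported as fold change relative to control.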

[2] = target: T1, Estrogen receptor (Homo sapiens); test: Induction of ERalpha-mediated pS2 gene expression in human MCF7 cells at 10 uM after 24 hrs by real-time quantitative PCR analysis; format: cell-based
[3] = target: Estrogen receptor beta (Homo sapiens) (UniProt Q92731); test: Agonist activity at ERbeta expressed in HEK293 cells at 10 uM after 24 hrs by luciferase reporter gene assay relative to 3,17-beta-estradiol; format: functional, cell-based
Sequence of Estrogen receptor beta (Homo sapiens) (Q92731 whole entry): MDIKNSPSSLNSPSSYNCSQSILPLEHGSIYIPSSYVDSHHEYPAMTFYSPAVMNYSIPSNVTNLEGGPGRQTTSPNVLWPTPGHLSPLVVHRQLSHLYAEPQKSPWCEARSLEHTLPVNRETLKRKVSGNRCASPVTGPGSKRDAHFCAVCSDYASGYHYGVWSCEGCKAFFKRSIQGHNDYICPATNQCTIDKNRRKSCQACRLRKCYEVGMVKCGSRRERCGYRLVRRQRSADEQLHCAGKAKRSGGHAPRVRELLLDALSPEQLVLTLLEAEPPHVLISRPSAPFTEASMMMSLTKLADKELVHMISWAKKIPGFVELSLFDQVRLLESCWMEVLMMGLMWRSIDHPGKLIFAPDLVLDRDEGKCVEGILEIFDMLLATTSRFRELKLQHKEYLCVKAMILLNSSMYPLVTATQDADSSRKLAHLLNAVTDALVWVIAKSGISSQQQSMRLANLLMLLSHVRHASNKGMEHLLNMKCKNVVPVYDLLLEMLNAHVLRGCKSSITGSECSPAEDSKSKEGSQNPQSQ
Summary of the method: (§2)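 HEK293 cells (no endogenous ER) in phenol-free DMEM with 5% delipidated FBS were transfected for 4 h with 5 ng ERα or ERβ expression vector, 75 ng pERE2TATA-LUC reporter and 20 ng pCMVβ. Cells then received 10 μM compound, 10 nM E2 or vehicle (0.1% v/v) for 24 h. Luciferase was normalized to β-galactosidase and expressed as 100% × (test − vehicle)/(E2 − vehicle). Values are means of at least three independent transfections.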

[4] = species: Homo sapiens; test: Selectivity ratio of relative binding affinity for human ERalpha to relative binding affinity for human ERbeta
Summary of the method: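 COS-1 cells in DMEM with 10% delipidated FBS were transfected for 24 h with human ERα or ERβ vector (pSG5-hERα/β). Cells were washed, lysed in 0.5 M NaOH at 56 °C for 15 min and counted by scintillation, with nonspecific binding subtracted.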

[5] = target: T1, Estrogen receptor (Homo sapiens); test: Antagonist activity at ERalpha in human MCF7 cells assessed as decrease in 3,17-beta-estradiol-induced pS2 gene expression at 1 uM after 24 hrs by real-time quantitative PCR analysis; format: functional, cell-based
Summary of the method: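 Competition format: MCF-7 cells were first grown overnight in phenol red-free DMEM with 5% charcoal-stripped FBS. They were then co-treated for 24 h with 10 nM E2 plus 1 μM compound. Total RNA was extracted and pS2 mRNA was quantified by TaqMan real-time qPCR, normalized to RPLPO.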

[6] = target: T1, Estrogen receptor (Homo sapiens); test: Ratio of compound to 3,17-beta-estradiol binding affinity at ERalpha expressed in COS-1 cells
[7] = target: T1, Estrogen receptor (Homo sapiens); test: Agonist activity at ERalpha expressed in HEK293 cells at 10 uM after 24 hrs by luciferase reporter gene assay relative to 3,17-beta-estradiol; format: functional, cell-based; summary of the method: as §2
[8] = Selectivity for ERalpha over ERbeta
[9] = target: T1, Estrogen receptor (Homo sapiens); test: Induction of ERalpha-mediated pS2 gene expression in human MCF7 cells at 10 nM after 6 hrs by real-time quantitative PCR analysis relative to control; format: cell-based; summary of the method: as §1

Activity [1] | Activity [2] | Activity [3] | Ratio [4] | inhibition [5] | Ratio [6] | Activity [7] | Selectivity ratio [8] | fold change (FC) [9] | Structure (SMILES)
inactive | inactive | 170% | 4 | 23% | 2 | 139% | – | – | O=C(CCCc1ccc(O)cc1)CC(O)c1ccccc1 (single isomer, unassigned; 50a)
– | – | 48.1% | 106 | – | – | 87.3% | – | – | O=C(CCc1cccc(O)c1)CC(O)CCc1ccccc1 (racemic)
– | – | 10.1% | 0.3 | – | – | 46.8% | – | – | O=C(CCc1ccc(O)cc1)CC(O)CCc1ccccc1 (racemic)
inactive | – | 44.7% | 157 | 32% | – | 104% | 2 | 1.8 | Oc1ccc(CCCC2=NOC(c3ccccc3)C2)cc1 (single isomer, unassigned; 45a)
– | – | 103% | 8 | – | – | 90.9% | – | – | CC(O)(CC(=O)CCCc1ccc(O)cc1)c1ccccc1 (racemic)
– | – | 10.6% | 1 | – | – | 13.6% | – | – | CC1(c2ccccc2)CC(CCCc2ccc(O)cc2)=NO1 (single isomer, unassigned; 46b)
– | – | 15.5% | 1.5 | – | – | 69.5% | – | – | CC1(c2ccccc2)CC(CCCc2ccccc2)=NO1 (racemic)
– | – | 17.2% | 1 | – | – | 11.5% | – | – | c1ccc(CCCC2=NOC(c3ccccc3)C2)cc1 (stereo in doubt; 43b)
– | – | 82.3% | 11 | – | – | 105% | – | – | O=C(CCCc1ccc(O)cc1)CC(O)Cc1ccccc1 (racemic)
Active | – | 155% | 5 | 29% | – | 140% | – | – | O=C(CCCc1ccc(O)cc1)CC(O)c1ccccc1 (single isomer, unassigned; 50b)
– | – | -0.9% | 13 | – | – | 14.4% | – | – | CC1(c2ccccc2)CC(CCCc2ccc(O)cc2)=NO1 (single isomer, unassigned; 46a)
– | – | 15.1% | 2 | – | – | 83.3% | – | – | CC(O)(CC(=O)CCCc1ccccc1)c1ccccc1 (racemic)
– | – | 41.5% | 0.5 | – | – | 24.3% | – | – | Oc1ccc(CCC2=NOC(Cc3ccccc3)C2)cc1 (single isomer, unassigned; 3b)
– | – | 28.2% | 5 | – | – | 59.3% | – | – | O=C(CCCc1ccccc1)CC(O)c1ccccc1 (single isomer, unassigned)
inactive | inactive | 77.1% | 41 | 27% | – | 65% | – | – | Oc1ccc(CCCC2=NOC(c3ccccc3)C2)cc1 (single isomer, unassigned; 45b)
